Measured values published in ChEMBL document CHEMBL1138567, “Regioselective synthesis and antimicrobial screening of novel ketocarbazolodispiropyrrolidine derivatives” (2009).

Tests used:
Assay type in all cases: functional
Conditions in all cases: read-out: IZ
Proteus mirabilis [1] = experiment: Antimicrobial activity against Proteus mirabilis at 25 ug/ml after 24 hrs by agar diffusion method
Outline: (§1)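 Agar well diffusion: petri plates (9 cm) with about 9 ml nutrient agar, seeded with the test organism. Wells cut with a cork borer and loaded with test compound at 25, 50, 75 or 100 per ml; tetracycline as control. Incubated 37 °C for 24 h; average inhibition-zone diameter around wells measured (mm).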

[2] = tested on: Salmonella enterica subsp. enterica serovar Typhi str. CT18; experiment: Antimicrobial activity against Salmonella typhi at 50 ug/ml after 24 hrs by agar diffusion method
Outline: (§2)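 Agar well diffusion: about 9 ml nutrient agar in 9 cm Petri plates, seeded with the test organism. Wells cut with a cork borer and loaded with test compound at 25–100 per ml; tetracycline as control. Plates incubated 24 h at 37 °C. Read-out is the average diameter of the inhibition zone around each well, in mm.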

Proteus vulgaris [3] = experiment: Antimicrobial activity against Proteus vulgaris at 25 ug/ml after 24 hrs by agar diffusion method; outline: as §1
Proteus vulgaris [4] = experiment: Antimicrobial activity against Proteus vulgaris at 100 ug/ml after 24 hrs by agar diffusion method; outline: as §1
Proteus mirabilis [5] = experiment: Antimicrobial activity against Proteus mirabilis at 75 ug/ml after 24 hrs by agar diffusion method; outline: as §1
Proteus vulgaris [6] = experiment: Antimicrobial activity against Proteus vulgaris at 50 ug/ml after 24 hrs by agar diffusion method; outline: as §1
Proteus mirabilis [7] = experiment: Antimicrobial activity against Proteus mirabilis at 100 ug/ml after 24 hrs by agar diffusion method; outline: as §1
Staphylococcus aureus [8] = experiment: Antimicrobial activity against Staphylococcus aureus at 75 ug/ml after 24 hrs by agar diffusion method; outline: as §1
Proteus vulgaris [9] = experiment: Antimicrobial activity against Proteus vulgaris at 75 ug/ml after 24 hrs by agar diffusion method; outline: as §1
Staphylococcus aureus [10] = experiment: Antimicrobial activity against Staphylococcus aureus at 100 ug/ml after 24 hrs by agar diffusion method; outline: as §1
Staphylococcus aureus [11] = experiment: Antimicrobial activity against Staphylococcus aureus at 50 ug/ml after 24 hrs by agar diffusion method; outline: as §1
[12] = tested on: Salmonella enterica subsp. enterica serovar Typhi str. CT18; experiment: Antimicrobial activity against Salmonella typhi at 75 ug/ml after 24 hrs by agar diffusion method; outline: as §2
Proteus mirabilis [13] = experiment: Antimicrobial activity against Proteus mirabilis at 50 ug/ml after 24 hrs by agar diffusion method; outline: as §1
[14] = tested on: Salmonella enterica subsp. enterica serovar Typhi str. CT18; experiment: Antimicrobial activity against Salmonella typhi at 25 ug/ml after 24 hrs by agar diffusion method; outline: as §2
[15] = tested on: Salmonella enterica subsp. enterica serovar Typhi str. CT18; experiment: Antimicrobial activity against Salmonella typhi at 100 ug/ml after 24 hrs by agar diffusion method; outline: as §2
Staphylococcus aureus [16] = experiment: Antimicrobial activity against Staphylococcus aureus at 25 ug/ml after 24 hrs by agar diffusion method; outline: as §1

SMILES | zone of inhibition at 25 µg/mL (Proteus mirabilis [1]) [mm] | zone of inhibition at 50 µg/mL [2] [mm] | zone of inhibition at 25 µg/mL (Proteus vulgaris [3]) [mm] | zone of inhibition at 100 µg/mL (Proteus vulgaris [4]) [mm] | zone of inhibition at 75 µg/mL (Proteus mirabilis [5]) [mm] | zone of inhibition at 50 µg/mL (Proteus vulgaris [6]) [mm] | zone of inhibition at 100 µg/mL (Proteus mirabilis [7]) [mm] | zone of inhibition at 75 µg/mL (Staphylococcus aureus [8]) [mm] | zone of inhibition at 75 µg/mL (Proteus vulgaris [9]) [mm] | zone of inhibition at 100 µg/mL (Staphylococcus aureus [10]) [mm] | zone of inhibition at 50 µg/mL (Staphylococcus aureus [11]) [mm] | zone of inhibition at 75 µg/mL [12] [mm] | zone of inhibition at 50 µg/mL (Proteus mirabilis [13]) [mm] | zone of inhibition at 25 µg/mL [14] [mm] | zone of inhibition at 100 µg/mL [15] [mm] | zone of inhibition at 25 µg/mL (Staphylococcus aureus [16]) [mm]
CN1C[C@@H](c2ccc([N+](=O)[O-])cc2)[C@@]2(CCc3c([nH]c4ccccc34)C2=O)[C@]12C(=O)Nc1ccccc12 | 12 | 16 | 9 | 22 | 16 | 13 | 20 | 14 | 18 | 20 | 11 | 18 | 13 | 9 | 22 | –
COc1ccc([C@@H]2CN(C)[C@@]3(C(=O)Nc4ccccc43)[C@]23CCc2c([nH]c4ccccc24)C3=O)cc1 | 9 | 14 | 11 | 20 | 16 | 13 | 21 | 17 | 18 | 20 | 14 | 18 | 13 | 12 | 21 | 12
CN1C[C@@H](c2ccc([N+](=O)[O-])cc2)[C@@]2(CCc3c([nH]c4ccccc34)C2=O)C12C(=O)c1ccccc1C2=O | 9 | 11 | 12 | 18 | 18 | 17 | 21 | 18 | 18 | 18 | 14 | 13 | 13 | 9 | 18 | 11
Cc1ccc([C@@H]2CN(C)[C@@]3(C(=O)c4cccc5cccc3c45)[C@]23CCc2c([nH]c4ccccc24)C3=O)cc1 | 11 | 15 | 11 | 20 | 18 | 14 | 21 | 23 | 16 | 27 | 18 | 21 | 14 | 12 | 29 | 14
CN1C[C@@H](c2ccc(Cl)cc2)[C@@]2(CCc3c([nH]c4ccccc34)C2=O)[C@]12C(=O)c1cccc3cccc2c13 | 12 | 16 | 19 | > 40 | 24 | 18 | 36 | 22 | 24 | 34 | 18 | 21 | 16 | 13 | 31 | 14
CN1C[C@@H](c2ccc([N+](=O)[O-])cc2)[C@@]2(CCc3c([nH]c4ccccc34)C2=O)[C@]12C(=O)c1cccc3cccc2c13 | 9 | 14 | 13 | > 40 | 17 | 22 | 21 | 21 | 27 | 31 | 16 | 18 | 13 | 11 | 25 | 9
CN1C[C@@H](c2ccccc2)[C@@]2(CCc3c([nH]c4ccccc34)C2=O)C12C(=O)c1ccccc1C2=O | – | 13 | 11 | 21 | 13 | 15 | 15 | 16 | 18 | 20 | 14 | 14 | 9 | 9 | 18 | –
Cc1ccc([C@@H]2CN(C)[C@@]3(C(=O)Nc4ccccc43)[C@]23CCc2c([nH]c4ccccc24)C3=O)cc1 | 11 | 12 | 12 | 21 | 16 | 16 | 18 | 16 | 18 | 20 | 13 | 14 | 14 | 9 | 16 | 9
CN1C[C@@H](c2ccccc2)[C@@]2(CCc3c([nH]c4ccccc34)C2=O)[C@]12C(=O)Nc1ccccc12 | 9 | 11 | 12 | 26 | 14 | 16 | 16 | 16 | 20 | 18 | 13 | 13 | 12 | 9 | 18 | 11
CN1C[C@@H](c2ccc(Cl)cc2)[C@@]2(CCc3c([nH]c4ccccc34)C2=O)[C@]12C(=O)Nc1ccccc12 | 13 | 15 | 9 | 26 | 18 | 18 | 22 | 18 | 24 | 21 | 14 | 17 | 15 | 11 | 18 | 9
CN1C[C@@H](c2ccc(Br)cc2)[C@@]2(CCc3c([nH]c4ccccc34)C2=O)[C@]12C(=O)c1cccc3cccc2c13 | 13 | 14 | 12 | 22 | 18 | 16 | 22 | 18 | 20 | 22 | 14 | 21 | 15 | 9 | 30 | 11
COc1ccc([C@@H]2CN(C)[C@@]3(C(=O)c4cccc5cccc3c45)[C@]23CCc2c([nH]c4ccccc24)C3=O)cc1 | 14 | 15 | 9 | 17 | 20 | 12 | 22 | 21 | 13 | 30 | 16 | 18 | 16 | 13 | 26 | 9
CN(C)[C@@H]1C(O)=C(C(N)=O)C(=O)[C@@]2(O)C(O)=C3C(=O)c4c(O)cccc4[C@@](C)(O)[C@H]3C[C@@H]12 [TETRACYCLINE] | 18 | 22 | 18 | > 40 | 28 | 24 | > 40 | 28 | 28 | > 40 | 24 | 28 | 24 | 18 | > 40 | 22
